Data: article PMC4416029 (Behavioural Pharmacology, 2015)

Legend:
[1] = biological target: aggregated tau in L66 (Homo sapiens, UniProt P10636, G652D/P618S); experiment: Immunohistochemical counts of tau-reactive neurons; type: in vivo, mouse; settings: L66 heterozygous, 8–9 months, MTC 45 mg/kg (35.1 mg MT/kg), 3 weeks
In short: (§1)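 Separate histology cohorts were killed by Euthatal overdose 1 h after the last dose. Brains were removed, paraformaldehyde-fixed and paraffin-embedded. Sixteen 3-μm sections per brain were stained together with WT, L1 and L66 controls, using mAb 7/51 (hybridoma supernatant 1:300) with HRP anti-mouse detection and haematoxylin counterstain. Tau-reactive neurons were counted by region, expressed as ln(count+1) and as percentage reduction versus zero dose.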

[2] = Body weight over 8 weeks of oral treatment, L1 and WT mice; type: in vivo, mouse; settings: over 8 weeks of oral administration; identical in WT and L1 cohorts; drug exposure did not differ from vehicle
[3] = test system: wild-type (WT) control mice; experiment: Visible platform task in the water maze, WT mice; type: in vivo, mouse
In short: (§2)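 Mice aged 5 months (L1 and WT) received 15 or 45 mg/kg by oral gavage for 5 weeks (Monday–Friday), with dosing continued during testing 1 h before the first trial. Cued training lasted 4 days at 4 trials/day in a 1.5 m pool with water at 21±1°C, curtains drawn and a flagged platform moved daily among 20 sites. Each trial allowed 60 s, with a 2 s stay and a 10-min intertrial interval. Path length and swim speed were video-tracked.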

[4] = biological target: aggregated tau in Line 1 (Homo sapiens, UniProt P10636); experiment: Immunohistochemical counts of tau-reactive neurons; type: in vivo, mouse; settings: L1 mice, 45 mg/kg oral, 19 days
aggregated tau in Line 1, sequence (P10636 613-707): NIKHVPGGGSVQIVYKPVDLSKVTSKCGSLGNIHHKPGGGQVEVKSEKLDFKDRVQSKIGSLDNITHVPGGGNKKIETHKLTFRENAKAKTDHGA
In short: as §1

[5] = test system: Alzheimer's disease patients; settings: AD of mild or moderate severity, 24 weeks; ref Wischik et al., 2015; cited from earlier work
[6] = test system: mitochondrial β-oxidation; settings: ref Visarius et al., 1997; cited from earlier work
[7] = test system: Line 66 (L66) tau transgenic mice; experiment: RotaRod motor performance and motor learning, L66 mice; type: in vivo, mouse
In short: (§3)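 On a four-lane rat RotaRod, pretreatment trials in week 1 were used for cohort matching. Mice then received 2 weeks of daily oral dosing (Monday–Sunday, 08.00–10.00 h): L66 at 5, 15 or 45 mg/kg, WT at 45 mg/kg only. Post-treatment training in week 4 continued dosing 1 h before the first trial. Time to fall was recorded over 12 trials. Learning was scored as trial 12 minus trial 1, and memory as pretreatment versus post-treatment trial 1.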

[8] = test system: wild-type (WT) control mice; experiment: RotaRod motor performance, WT mice; type: in vivo, mouse; settings: 45 mg/kg oral
In short: as §3

[9] = Body weight during 19-day treatment, L66 and WT mice; type: in vivo, mouse; settings: 5–45 mg/kg oral, 19 days, LMTX in this case LMTB
[10] = test system: L1 mice; experiment: Behavioural reactions observed on treatment, L1 histology cohorts; type: in vivo, mouse; settings: 75 mg/kg oral, transient
[11] = Measurement of methylthioninium levels in the brain of L66 mice; type: in vivo, mouse
[12] = test system: Line 1 (L1) tau transgenic mice; experiment: Problem-solving task in the water maze; type: in vivo, mouse
In short: as §2

aggregated tau in L66, sequence (P10636 1-441 isoform P10636-8 P301S/G335D): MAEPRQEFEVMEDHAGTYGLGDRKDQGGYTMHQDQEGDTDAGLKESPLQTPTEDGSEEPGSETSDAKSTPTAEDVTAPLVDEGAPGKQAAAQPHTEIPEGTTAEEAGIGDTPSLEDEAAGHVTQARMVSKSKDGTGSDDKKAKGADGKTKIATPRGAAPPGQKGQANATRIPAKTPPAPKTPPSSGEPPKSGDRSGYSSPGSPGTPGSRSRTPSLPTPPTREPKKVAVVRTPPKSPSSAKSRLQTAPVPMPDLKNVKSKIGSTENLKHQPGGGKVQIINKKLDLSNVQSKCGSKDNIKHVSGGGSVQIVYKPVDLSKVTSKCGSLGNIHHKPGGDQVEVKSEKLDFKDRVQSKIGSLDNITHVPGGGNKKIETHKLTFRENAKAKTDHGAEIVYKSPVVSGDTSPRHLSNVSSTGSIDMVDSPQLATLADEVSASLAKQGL

percentage reduction in counts compared with zero dose, mean over region [1]: 44%
reduction in tau-reactive neurons, subiculum [4]: 83%
mean brain concentration of total MT ([11]; lowest effective dose (4 mg MT/kg), oral): 150 ± 10 nM
Substance: 3,7-bis(dimethylamino)phenothiazin-5-ylium chloride [MTC]
weight loss [2]: 15–20%
effect on path length to visible platform ([3]; 15 mg/kg oral): improvement
effect on path length to visible platform ([3]; 45 mg/kg oral): did not differ from controls
minimum effective dose at clinical and molecular imaging endpoints [5]: 138 mg MT/day
concentration for enhancement of mitochondrial β-oxidation [6]: 0.3 µmol/L
effect on post-treatment RotaRod performance vs vehicle ([7]; 5 mg/kg oral): significant benefit
effect on post-treatment RotaRod performance vs vehicle ([7]; 15 mg/kg oral): significant benefit
effect on motor learning (difference between trial 1 and trial 12) ([7]; all doses (5, 15, 45 mg/kg)): full recovery of motor learning
lowest effective dose, correction of motor learning on RotaRod ([7]; oral, 19 days (5 mg/kg of compound)): 4 mg MT/kg
effect on post-treatment RotaRod performance vs vehicle [8]: did not affect the performance
effect on body weight compared with vehicle controls [9]: dose-dependent weight loss
behavioural reactions [10]: hunched posture, low activity, piloerection
brain MT concentration with evidence of plateauing of RotaRod performance ([11]; 5 or 15 mg/kg, LMTX in this case LMTB): 0.6 mmol/L
effect on swim speed ([12]; L1 and WT mice, 15 and 45 mg/kg oral, visible platform task): did not alter the velocity
effect on mean number of trials to criterion (three spatial problems) ([12]; L1 mice, 15 mg/kg oral): longer training required to meet criterion
effect on mean number of trials to criterion (three spatial problems) ([12]; L1 mice, 45 mg/kg oral): impairment was reversed
effect on path length to visible platform ([12]; L1 mice, 15 and 45 mg/kg oral, 4 days cued training): No drug effect
dose required to produce benefit in spatial problem-solving water maze task ([12]; L1 mice, oral, 8 weeks, dose as weight of compound): 45 mg/kg
